# The list is not random: actives were taken first. Their share in the collection is about 2%.
# INS promoter inh: inhibitors of insulin promoter-driven GFP, primary screen, imaging, TRM-6 cells (human fetal islet line), eGFP reporter, cell count | 130,000 compounds, 0.9% hits | reporter expression induced with tamoxifen | inhibition, % at 2 µM;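 active = inhibition above the mean plus 3 SD, with well images judged a real hit on visual review, cut at about 60% in these data, passing the limit was not always enough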
# Autophagy HCS: autophagy modulators in MEF cells, primary screen, imaging, high-content, MEF GFP-LC3; AID 463193, 2010; calls only at 10 µM (by protocol); MEF GFP-LC3 puncta imaging; test concentration mostly 10 µM; 190,000 compounds, 0.98% hits;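 active = percentage of spot-positive cells more than 3 SD above its plate mean, without a fluorescence outlier flag or 80% toxicity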;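 also: spot-positive cell cutoff set from DMSO-treated cells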
# Insulin prom up: insulin promoter activators in MIN6 cells, imaging, high-content screening, mouse beta cells; MIN6 insulin promoter-GFP reporter; stronger effect = higher value; z-score at 5 µM; 190,000 compounds, 0.3% hits;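 active = z-score above 3 at 5 µM with at least 500 cells counted in the well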
# Dynein transport: inhibitors of GR-EGFP nuclear translocation, primary screen, dynein cargo transport inhibitor project, imaging, high-content, 3617.4 mouse cells. test concentration mostly 20 µM; stimulated with dexamethasone, 1 µM; stronger effect = lower value. z-score, hits read low. 220,000 compounds, 0.47% hits;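 active = plate z-score of nuclear minus cytoplasmic receptor signal below a set negative limit, without overly bright fluorescence or cell loss, cut at about -3.5 in these data, passing the limit was not always enough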;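 also: z-score of nuclear minus cytoplasmic ring GR-EGFP intensity difference per well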
#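 Also added: dexamethasone, 1.0 µM final. Medium: tet-free, stripped-serum medium. Detection: fixed, Hoechst-stained cells imaged at 10x for EGFP. Read-out: nuclear-to-cytoplasmic GR-EGFP distribution per well. Times: induction 48 h, compound 1 h, agonist 30 min.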
# Active calls of the source: *; i = inactive; nt = no result shown; + = active, no number.
SMILES,INS promoter inh,Autophagy HCS,Insulin prom up,Dynein transport
CC(CNC(=O)c1cccs1)c1ccc([N+](=O)[O-])cc1 (stereo not drawn),nt,i,0.14,-0.95
CCOc1c(Cl)cc(CNCC(O)c2ccccc2)cc1OC (stereo not drawn),-22,+,0.07,0.36
O=C(O)c1cccc(-n2c(-c3cnccn3)n[nH]c2=S)c1,nt,i,0.63,-0.21
Cc1ccc(S(=O)(=O)NC(=O)NN2CCCCCC2)cc1,5,+,nt,0.67
Cc1ccc(OCC(=O)N/N=C/c2cc([N+](=O)[O-])ccc2N2CCCCC2)cc1,-30,+,-0.58,0.23
O=[N+]([O-])c1ccc(N2CCN(S(=O)(=O)c3ccc(Cl)cc3)CC2)cc1NCC1CCCO1 (stereo not drawn),26,+,0.49,-0.087
COc1ccc(Cl)cc1NC(=O)c1c(-c2ccccc2)noc1C,-473,i,18*,1.3
CCCCCN(C(=O)CN1CCC(Cc2ccccc2)CC1)c1c(N)n(CCCC)c(=O)[nH]c1=O,nt,i,0.15,1.2
CCN1C(=O)N[C@@H](c2ccc(Br)cc2)C(C(=O)OC)=C1C,65*,i,-0.58,-0.69
CC1CC(C)CN(C(=O)Cn2cc(C=O)c3ccccc32)C1 (stereo not drawn),nt,i,-0.72,0.94
Cc1nc(-c2ccc(NC(=O)c3ccccc3C)cc2)cs1,nt,i,0.5,-0.42
COc1ccccc1N1CCN(/N=C/C(Cl)=C/c2ccccc2)CC1,nt,nt,nt,0.54
O=c1[nH]c(SCc2ccccc2)nc2[nH]ncc12,nt,i,-0.29,0.033
O=c1c(C(c2ccccc2)c2c(O)sc3ccccc3c2=O)c(O)sc2ccccc12,80*,i,nt,-0.41
C=CCC(c1ccccc1)N(C(C)=O)c1ccco1 (stereo not drawn),nt,i,3.6*,0.26
O=C(CSc1nnc(-c2ccncc2)n1Cc1ccco1)Nc1ccccc1Cl,nt,i,-0.54,0.54
CCCSc1cc(NCCOC(C)=O)c([N+](=O)[O-])c2nonc12,5,i,-0.11,-0.15
COc1cc(OC)c(C(=O)OCC(=O)N(Cc2ccccc2)C(C)(C)C)cc1OC,nt,i,-0.48,0.26
CSc1cc(C)c(OCC(=O)Nc2ccc(NC(C)=O)cc2)c(C)c1,nt,i,-0.22,0.15
Cc1c(N(C)C(=O)c2ccco2)c(=O)n(-c2ccccc2)n1C,-88,i,0.24,0.16
Cc1cc(C)cc(C(=O)OCC(=O)NCc2cccs2)c1,23,i,0.27,1.9
COC(=O)c1cc(OC)nc2ccc(Br)cc12,nt,nt,-0.31,-0.13
O=C(CN1CCN(CC(=O)Nc2ccccc2C(F)(F)F)CC1)Nc1ccccc1F,85*,i,0.63,-0.69
CCCNC(=O)OCCC12CC3CC(CC(C3)C1)C2,69*,i,0.06,-0.13
COc1cccc(N/C(N)=N/c2nc(CSc3ccccn3)cc(=O)[nH]2)c1,-464,+,0.07,0.93
SMILES,INS promoter inh,Autophagy HCS,Insulin prom up,Dynein transport
COCCn1nnnc1CN(CCc1ccc(OC)c(OC)c1)Cc1cc2ccc(C)cc2[nH]c1=O,nt,+,-0.06,3.4
Cn1c(-c2c(N)n(CCCc3ccccc3)c3nc4ccccc4nc23)nc2ccccc21,-28,+,0.57,-1.4
Cc1nccn1-c1ccc(C(F)(F)F)cc1[N+](=O)[O-],73*,i,-0.32,-0.94
Cc1cccc2cc(CN(Cc3ccco3)S(=O)(=O)c3ccc4c(c3)OCCO4)c(=O)[nH]c12,nt,+,-0.03,-0.046
COc1ccccc1CCc1nnc(CCC(=O)NC(C)Cc2cccs2)o1 (stereo not drawn),nt,i,nt,-0.7
O=C(CCl)Nc1cn(-c2ccccc2)nc1-c1ccc(F)cc1,nt,i,-0.31,0.26
O=C(CSc1nnc(-c2ccncc2)n1Cc1ccco1)Nc1nc(-c2ccccc2)cs1,-11,+,-0.38,-0.086
Clc1cncc(Cl)c1N/N=C/c1ccncc1,62*,i,-0.24,-0.18
CN(C)c1nc(N)nc(/C(C#N)=C/C2CC3C=CC2C3)n1 (stereo not drawn),36,i,3*,0.53
CCOC(=O)CSc1nc2cc(OC)ccc2cc1C#N,94*,i,0.07,-0.9
COCCCn1c(N)c(-c2nc3ccccc3n2C)c2nc3ccccc3nc21,-46,i,0.41,-0.79
C(=N\Nc1nc(-c2ccccc2)cs1)/c1ccncc1,nt,i,0.02,1.5
O=S1(=O)C=C(Sc2nnc(-c3ccccc3)o2)c2ccccc21,-270,i,1.1,-4.1*

# High-throughput results: PubChem BioAssay, several laboratories
